Among the data in ChEMBL document CHEMBL1146838, “4-Hydroxy-3-methyl-6-phenylbenzofuran-2-carboxylic acid ethyl ester derivatives as potent anti-tumor agents” (Bioorg Med Chem Lett, 2004) are EC50 values, retold here.

Each structure is given as a SMILES string. ≈ marks a conversion by molar mass, not a printed value. Bounds are passed on as bounds.

What is called EC50 is the concentration that produces a half-maximal response.

The assay concerns WI-38 VA13. The experiment in a line: Cytotoxicity against VA13 cell line; Expressed as effective concentration. Type of assay: functional, cell-based. As to conditions: Homo sapiens. The method, boiled down: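 Human tumorigenic VA13 cells grown in MEM-E with penicillin/streptomycin and 10% fetal calf serum, seeded at 1.5–3.0×10³ cells/well, cultured 2–3 days. Compounds in DMSO (final <0.5%) added for 24 h, then washed out and cells cultured a further 3 days in fresh medium. XTT with phenazine methosulfate added for 2.5 h, OD450 read. Viability computed relative to untreated and cell-free blanks; EC50 taken from dose–response curve.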
On to `CCc1ccc(C(=O)c2oc3cc(-c4ccccc4)cc(O)c3c2C)cc1`, for which the EC50 is above 4 µg/mL. Next, `CCCCC(=O)c1oc2cc(-c3ccccc3)cc(O)c2c1C`: 2 µg/mL (≈ 6.49 µM); `Cc1c(C(=O)Cc2ccccc2)oc2cc(-c3ccccc3)cc(O)c12`: above 4 µg/mL.

For `Cc1c(C(=O)c2cccs2)oc2cc(-c3ccccc3)cc(O)c12`, the EC50 was found to be 2 µg/mL (≈ 5.98 µM). As for `Cc1c(C(=O)c2ccc(N(C)C)cc2)oc2cc(-c3ccccc3)cc(O)c12`, the figure is above 4 µg/mL; as for `Cc1c(C(=O)C2CCCCC2)oc2cc(-c3ccccc3)cc(O)c12`, 0.45 µg/mL (≈ 1.35 µM). As for `Cc1c(C(=O)c2cccc(OC(C)C)c2)oc2cc(-c3ccccc3)cc(O)c12`, the figure is 0.35 µg/mL (≈ 0.906 µM); as for `Cc1c(C(=O)c2cccc(C(F)(F)F)c2)oc2cc(-c3ccccc3)cc(O)c12`, above 4 µg/mL; as for `COc1ccc(C(=O)c2oc3cc(-c4ccccc4)cc(O)c3c2C)c(OC)c1`, 0.04 µg/mL (≈ 0.103 µM).

The compound `Cc1c(C(=O)C(C)C)oc2cc(-c3ccccc3)cc(O)c12` registered an EC50 of 0.41 µg/mL (≈ 1.39 µM).

Take `COCc1ccccc1C(=O)c1oc2cc(-c3ccccc3)cc(O)c2c1C`: the EC50 stood at 0.1 µg/mL (≈ 0.269 µM).

`Cc1c(C(=O)c2cncnc2)oc2cc(-c3ccccc3)cc(O)c12` returned a concentration giving a half-maximal response (EC50) of 0.7 µg/mL (≈ 2.12 µM). Next, `Cc1c(C(=O)c2ccccc2)oc2cc(-c3ccccc3)cc(O)c12`: 0.6 µg/mL (≈ 1.83 µM); `Cc1c(C(=O)c2cnc3ccccc3c2)oc2cc(-c3ccccc3)cc(O)c12`: above 4 µg/mL; `COc1ccc(C(=O)c2oc3cc(-c4ccccc4)cc(O)c3c2C)cc1OC`: 0.45 µg/mL (≈ 1.16 µM).

`CC(=O)c1oc2cc(-c3ccccc3)cc(O)c2c1C` displayed an EC50 of 0.08 µg/mL (≈ 0.3 µM). The compound `COc1ccc(CCOC(=O)c2oc3cc(-c4ccccc4)cc(O)c3c2C)cc1` had an EC50 of 0.02 µg/mL (≈ 0.0497 µM). Against the preceding compound, the EC50 is about 4-fold lower.

Consider `Cc1c(C(=O)OC(C)C)oc2cc(-c3ccccc3)cc(O)c12`, for which the EC50 stood at 0.06 µg/mL (≈ 0.193 µM). As for `CCCC(=O)c1oc2cc(-c3ccccc3)cc(O)c2c1C`, the figure is 0.59 µg/mL (≈ 2 µM). Next, `COc1cc(C(F)(F)F)ccc1C(=O)c1oc2cc(-c3ccccc3)cc(O)c2c1C`: 0.26 µg/mL (≈ 0.61 µM); `COc1ccc(CCOC(=O)c2oc3cc(-c4ccccc4)cc(O)c3c2C)cc1OC`: 0.021 µg/mL (≈ 0.0486 µM); `Cc1c(C(=O)c2nccs2)oc2cc(-c3ccccc3)cc(O)c12`: 0.4 µg/mL (≈ 1.19 µM). As for `Cc1c(C(=O)CCc2ccccc2)oc2cc(-c3ccccc3)cc(O)c12`, the figure is above 4 µg/mL; as for `Cc1c(C(=O)c2ccccc2-c2ccccc2)oc2cc(-c3ccccc3)cc(O)c12`, 0.1 µg/mL (≈ 0.247 µM). Take `Cc1ncsc1CCOC(=O)c1oc2cc(-c3ccccc3)cc(O)c2c1C`: the EC50 was 0.055 µg/mL (≈ 0.14 µM). Next, `Cc1c(C(=O)c2ccc(Oc3ccccc3)cc2)oc2cc(-c3ccccc3)cc(O)c12`: above 4 µg/mL; `Cc1c(C(=O)c2cccc(CN(C)C)c2)oc2cc(-c3ccccc3)cc(O)c12`: 0.09 µg/mL (≈ 0.233 µM). As for `Cc1c(C(=O)c2ccc(F)c(F)c2)oc2cc(-c3ccccc3)cc(O)c12`, the figure is 0.4 µg/mL (≈ 1.1 µM). Next, `CCC(=O)c1oc2cc(-c3ccccc3)cc(O)c2c1C`: 0.27 µg/mL (≈ 0.963 µM). `COc1ccc(C(=O)c2oc3cc(-c4ccccc4)cc(O)c3c2C)cc1` showed an EC50 of 0.28 µg/mL (≈ 0.781 µM). Compound `COc1ccc(C(=O)c2oc3cc(-c4ccccc4)cc(O)c3c2C)c(C(F)(F)F)c1` displayed an EC50 of 0.4 µg/mL (≈ 0.938 µM). As for `Cc1c(C(=O)NCCc2ccccn2)oc2cc(-c3ccccc3)cc(O)c12`, the figure is 1.5 µg/mL (≈ 4.03 µM); as for `Cc1c(C(=O)c2ccc(CN(C)C)cc2)oc2cc(-c3ccccc3)cc(O)c12`, above 4 µg/mL. As for `Cc1c(C(=O)c2ccccn2)oc2cc(-c3ccccc3)cc(O)c12`, the figure is 0.6 µg/mL (≈ 1.82 µM); as for `Cc1c(C(=O)C(C)(C)C)oc2cc(-c3ccccc3)cc(O)c12`, 0.41 µg/mL (≈ 1.33 µM). Next, `COc1ccccc1C(=O)c1oc2cc(-c3ccccc3)cc(O)c2c1C`: 0.09 µg/mL (≈ 0.251 µM).

For `Cc1c(C(=O)O)oc2cc(-c3ccccc3)cc(O)c12`, the half-maximal effective concentration (EC50) was above 4 µg/mL.

The compound `CCOC(=O)c1oc2cc(-c3ccccc3)cc(O)c2c1C` had a concentration for a half-maximal effect (EC50) of 0.04 µg/mL (≈ 0.135 µM). Next, `COc1ccc(OC)c(C(=O)c2oc3cc(-c4ccccc4)cc(O)c3c2C)c1`: 0.09 µg/mL (≈ 0.232 µM).
